Source: PubChem BioAssay
Many of the other results were omitted from the sample, so hits are more common in it than they were.
INS promoter act – TRM-6 insulin promoter activation | TRM-6 cells (human fetal islet line), insulin promoter eGFP reporter, imaging; plate-scaled: unstimulated 0, stimulated control 100 | activation, % at 2 µM | 0.81% of 130,000 active;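 active = activation at 2 µM above a set limit, confirmed on inspection of the cell images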;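 note: share of cells whose green reporter signal exceeds an intensity cutoff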
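test system = TRM-6 insulin promoter–eGFP reporter cells | benchmarks = stimulated versus unstimulated wells as plate controls | read-out basis = percent cells above green-intensity threshold, converted to percent activation versus plate controls | detection = fixed-cell fluorescence microscopy, eGFP plus Hoechst | incubation = tamoxifen pre-incubation 15 h overnight, then compound exposure 48 h at 37 °C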
* marks the source's active call; other numbers are inactive results.

SMILES	INS promoter act
N#CC1=C(N)C(C#N)(C#N)[C@H](c2ccoc2)[C@H]2CN(Cc3ccccc3)CC=C12	212*
Cc1ccc(S(=O)(=O)N(C)C)cc1NC(=O)COC(=O)/C(=C/c1ccc(F)cc1)c1cccs1	-64
COc1ccccc1N1CCN(c2ccc(Cl)nn2)CC1	-7
O=C(N/N=C/C=C/c1ccco1)/C(=C/c1ccccc1)NC(=O)c1ccccc1	-4
CC(NC(=O)c1ccc(C23CC4CC(CC(C4)C2)C3)cc1)C(=O)O (stereo not drawn)	-7
Cc1ccc(O)c(C(=O)/C=C/c2ccc3c(c2)OCCO3)c1	-7
CC(C)c1cc(NCC2CCCO2)n2c(nc3ccccc32)c1C#N (stereo not drawn)	79*
Clc1ccccc1-c1nnc(-c2cccs2)o1	0
CCC(C)N1C(=O)/C(=C/c2c(NCCCOC(C)C)nc3c(C)cccn3c2=O)SC1=S (stereo not drawn)	164*
Cc1nn(Cc2ccccc2)c(C)c1NC(=O)CCCn1nc([N+](=O)[O-])c(Cl)c1C	0
COC(=O)Cn1c(=NC(=O)c2cc(OC)cc(OC)c2)sc2cc(OC)ccc21	-3
COCCNC(=S)N/N=C(\C)c1cccc([N+](=O)[O-])c1	0
CCC(C)NC(=O)c1cc(C)no1 (stereo not drawn)	121*
O=C(Nc1ccc(C(=O)O)cc1)Nc1ccc(F)cc1F	-9
O=C1NC(=O)C2(COC(c3ccncc3)OC2)S1 (stereo not drawn)	3
COc1cccc(C2=NN(C(=O)c3cccs3)C(O)(C(F)(F)F)C2)c1 (stereo not drawn)	7
C/C(=N\NC(=O)c1c(C)nc2ccccn12)c1ccco1	-73
COc1ccc(NC(=O)Cn2cnc3c(nnn3-c3ccc(C)cc3)c2=O)cc1	-5
COc1ccc(NS(=O)(=O)c2ccc(SC)cc2)cc1	0
COc1cc(OC)cc(-c2nnc(SCC(=O)Nc3cc(C)on3)o2)c1	113*
O=C(Cc1c(F)cccc1Cl)N1CCCC1	557*
O=C(CC1C(=O)NCCN1Cc1ccccc1C(F)(F)F)NCCc1ccccn1 (stereo not drawn)	-5
COC(=O)c1ccc(NC(=O)CN2C(=O)CNC2=O)cc1	0
Nn1c(SCC(=O)N2CCOCC2)nnc1-c1ccccc1Cl	111*
CNc1nc(C)nc(-n2nc(C)cc2C)n1	660*
SMILES	INS promoter act
CC(=O)N(c1ccc(C(C)C)cc1)C1C=CS(=O)(=O)C1 (stereo not drawn)	3
Cc1ccc2[nH]c(=O)c(CN(Cc3cccnc3)Cc3nnnn3CCN3CCOCC3)cc2c1	3
COc1cccc(/C=C/C(=O)c2ccc[nH]2)c1	-7
CCCOc1ccc(NC(=O)CC2C(=O)N(Cc3ccccc3)C(=S)N2Cc2cccs2)cc1 (stereo not drawn)	-7
Nc1ccccc1C(=O)N/N=C1\C2CN3CCN(C2)CC1(c1ccccc1)C3	-7
Cc1ccc(CCNC(=O)C2CCN(S(=O)(=O)c3cccc4nsnc34)CC2)cc1	7
CCc1ccc(/C=C2\Oc3cc(OC(=O)N4CCOCC4)ccc3C2=O)cc1	-7
COC(=O)C1CCN(S(=O)(=O)c2ccc(OC)cc2)CC1	-3
O=c1oc2cc(O)ccc2cc1-c1nc2c(s1)CCc1ccccc1-2	733*
Cc1ccc2c(c1)C(O)(CC(=O)/C=C/C=C/c1ccccc1)C(=O)N2 (stereo not drawn)	7
Cc1ccc(NC(=O)COC(=O)CCC(=O)c2cccs2)cc1	8
O=C(Nc1ccccc1N1CCOCC1)c1cccnc1	8
Clc1ccc(-c2nc(N3CCCCC3)nc3ccccc23)cc1	5
COc1ccc(NC(=O)CSc2n[nH]c(N)n2)cc1OC	332*
Cc1ccc(NC(=O)/C=C/c2ccc([N+](=O)[O-])s2)cc1	270*
O=C(Oc1ccc(C(=S)N2CCOCC2)cc1)c1ccccc1	-6
O=C(N/N=C1\CC2CC=CC12)c1ccc(O)cc1 (stereo not drawn)	407*
CC[n+]1c(/C=C/N(C)c2ccccc2)oc2ccc(F)cc21	6
CN(C(=O)COC(=O)c1ccccc1SCC(=O)NC1CCCCCCC1)C1CCS(=O)(=O)C1 (stereo not drawn)	-6
COc1ccc(C2NC(=S)NC(O)(C(F)(F)F)C2C(=O)c2cccs2)cc1 (stereo not drawn)	-9
O=C(CCSCCC(=O)Nc1ccccc1F)Nc1ccccc1F	7
COC(=O)c1ccccc1OCCCN(C)C	-10
N#CC1=C(N)OC2=C(C(=O)CCC2)C1c1ccc(OC(=O)N2CCOCC2)cc1 (stereo not drawn)	0
O=C(NCCc1ccccc1)c1ccc(-c2ccccc2C(F)(F)F)o1	5
Cn1c2ccccc2n2c(=O)c(=O)n(CC(=O)c3ccc(Cl)cc3)nc12	3
SMILES	INS promoter act
CC(C)(C)C(=O)NC(=S)NNC(=O)c1ccc(-c2ccccc2)cc1	-81
O=C(Nc1ccccc1)c1ccncc1	-6
O=C(NCc1cccnc1)c1ccc(NC(=O)c2ccco2)cc1	-79
CCN(CC)c1ccc(/C=C2\C(=O)c3ccc(C(=O)O)cc3C2=O)cc1	0
CCOC(=O)c1[nH]c2ccc(OCC)cc2c1CCCN1C(=O)c2ccccc2C1=O	6
COc1ccc(NC(=O)CSc2nnc(-c3ccncc3)n2C)cc1	0
O=C(CS(=O)CC(=O)N(CC(=O)NC1CCCC1)c1ccc2c(c1)OCCO2)Nc1ccc(F)cc1 (stereo not drawn)	-2
Cc1ccccc1NC(=O)c1cccc(C(F)(F)F)c1	-9
Cc1c(NC(=O)c2ccccc2)c(=O)n(-c2ccccc2)n1C	-57
COc1ccccc1NC(=O)Cc1noc(CSc2nnc(C)n2C)n1	0
COc1ccc2c(-c3ccccc3)cc(SCC(=O)NC(N)=O)nc2c1	8
CCCCn1nnnc1SCC(=O)Nc1ccc(N(C)C)cc1	167
O=C1c2cccnc2C(=O)N1Cc1ccccc1	-12
COc1ccc(NS(=O)(=O)c2cc(NC(=O)c3cccc(OCc4c(C)noc4C)c3)ccc2OC)cc1	0
O=C(NC1CCCCC1)c1cc([N+](=O)[O-])[nH]n1	0
COc1ccc(OC)c(/C=N/N(C)c2ccccc2)c1	132*
c1ccc(CN2CCOCC2)cc1	-9
CCN(CC)S(=O)(=O)c1ccc(F)cc1	190
O=C(c1cc(Sc2cccc(Cl)c2)nc2ccccc12)N1CCN(c2ccccn2)CC1	136
CN1\C(=C/C=C/C=C/C=[N+](C)C)C(C)(C)c2ccccc21	567*
COc1ccc(CCn2c(C)nc3c(c(=O)c4ccccc4n3C)c2=O)cc1	-3
O=S(=O)(NCc1csc(-c2cccnc2)n1)c1cccs1	50
C[C@H](NS(=O)(=O)c1ccccc1)C(=O)OCC(=O)NC(=O)Nc1ccc2c(c1)OCCO2	8
COc1ccc(C2C(C(=O)N3CCN(C)CC3)c3cc(OC)c(OC)cc3C(=O)N2C)cc1 (stereo not drawn)	0
Cc1sc2nc(CSCC(=O)N(CCC#N)c3ccccc3)[nH]c(=O)c2c1C	107
C/C(CC(=O)NCc1ccco1)=N\NC(=O)COc1ccc(C)cc1	-3
COc1ccccc1NC(=O)CCc1nc(-c2cccs2)no1	83*
Cc1cccc(NC(=O)/C(C#N)=C/c2ccc(Sc3ccccc3)o2)c1C	-100
